Measurements published in ChEMBL document CHEMBL1155708, “Isoaurostatin, a novel topoisomerase inhibitor produced by Thermomonospora alba” (J Nat Prod, 2001).

Columns and labels:
[1] = target: T1, Type II restriction enzyme HindIII (Haemophilus influenzae (strain ATCC 51907 / DSM 11121 / KW20 / Rd), UniProt P43870); test: Inhibition of Haemophilus influenzae Hind 3 assessed as undigested supercoiled pBR322 DNA concentration
T1 sequence (P43870 whole entry): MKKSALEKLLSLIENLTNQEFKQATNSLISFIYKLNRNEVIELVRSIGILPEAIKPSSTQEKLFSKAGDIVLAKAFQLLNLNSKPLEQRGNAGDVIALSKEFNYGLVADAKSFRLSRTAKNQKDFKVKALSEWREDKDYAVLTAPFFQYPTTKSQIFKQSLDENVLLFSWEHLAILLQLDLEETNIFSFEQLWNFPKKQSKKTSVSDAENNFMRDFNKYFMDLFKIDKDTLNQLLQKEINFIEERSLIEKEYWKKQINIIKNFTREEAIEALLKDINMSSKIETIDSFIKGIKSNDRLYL
In short: (§1)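 Restriction enzyme or nuclease activity followed as the remaining undigested supercoiled pBR322 DNA (or RNA) after reaction.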

[2] = target: Type II restriction enzyme EcoRI (Escherichia coli, UniProt P00642); test: Inhibition of Escherichia coli Eco R1 assessed as undigested supercoiled pBR322 DNA concentration; in short: as §1
Chain of Type II restriction enzyme EcoRI (P00642 whole entry): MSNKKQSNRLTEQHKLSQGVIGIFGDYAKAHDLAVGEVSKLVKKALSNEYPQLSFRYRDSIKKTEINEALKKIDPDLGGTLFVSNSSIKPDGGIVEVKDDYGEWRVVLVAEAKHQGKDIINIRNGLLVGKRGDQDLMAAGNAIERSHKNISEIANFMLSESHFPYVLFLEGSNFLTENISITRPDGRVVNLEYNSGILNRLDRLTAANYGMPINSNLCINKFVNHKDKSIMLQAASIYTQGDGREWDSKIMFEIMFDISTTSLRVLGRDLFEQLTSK

[3] = target: DNA topoisomerase 2-alpha (Homo sapiens, UniProt P11388); test: Inhibition human placenta topoisomerase 2 assessed as conversion of catenated kinetoplast DNA to minicircle monomer
Chain of DNA topoisomerase 2-alpha (P11388 whole entry): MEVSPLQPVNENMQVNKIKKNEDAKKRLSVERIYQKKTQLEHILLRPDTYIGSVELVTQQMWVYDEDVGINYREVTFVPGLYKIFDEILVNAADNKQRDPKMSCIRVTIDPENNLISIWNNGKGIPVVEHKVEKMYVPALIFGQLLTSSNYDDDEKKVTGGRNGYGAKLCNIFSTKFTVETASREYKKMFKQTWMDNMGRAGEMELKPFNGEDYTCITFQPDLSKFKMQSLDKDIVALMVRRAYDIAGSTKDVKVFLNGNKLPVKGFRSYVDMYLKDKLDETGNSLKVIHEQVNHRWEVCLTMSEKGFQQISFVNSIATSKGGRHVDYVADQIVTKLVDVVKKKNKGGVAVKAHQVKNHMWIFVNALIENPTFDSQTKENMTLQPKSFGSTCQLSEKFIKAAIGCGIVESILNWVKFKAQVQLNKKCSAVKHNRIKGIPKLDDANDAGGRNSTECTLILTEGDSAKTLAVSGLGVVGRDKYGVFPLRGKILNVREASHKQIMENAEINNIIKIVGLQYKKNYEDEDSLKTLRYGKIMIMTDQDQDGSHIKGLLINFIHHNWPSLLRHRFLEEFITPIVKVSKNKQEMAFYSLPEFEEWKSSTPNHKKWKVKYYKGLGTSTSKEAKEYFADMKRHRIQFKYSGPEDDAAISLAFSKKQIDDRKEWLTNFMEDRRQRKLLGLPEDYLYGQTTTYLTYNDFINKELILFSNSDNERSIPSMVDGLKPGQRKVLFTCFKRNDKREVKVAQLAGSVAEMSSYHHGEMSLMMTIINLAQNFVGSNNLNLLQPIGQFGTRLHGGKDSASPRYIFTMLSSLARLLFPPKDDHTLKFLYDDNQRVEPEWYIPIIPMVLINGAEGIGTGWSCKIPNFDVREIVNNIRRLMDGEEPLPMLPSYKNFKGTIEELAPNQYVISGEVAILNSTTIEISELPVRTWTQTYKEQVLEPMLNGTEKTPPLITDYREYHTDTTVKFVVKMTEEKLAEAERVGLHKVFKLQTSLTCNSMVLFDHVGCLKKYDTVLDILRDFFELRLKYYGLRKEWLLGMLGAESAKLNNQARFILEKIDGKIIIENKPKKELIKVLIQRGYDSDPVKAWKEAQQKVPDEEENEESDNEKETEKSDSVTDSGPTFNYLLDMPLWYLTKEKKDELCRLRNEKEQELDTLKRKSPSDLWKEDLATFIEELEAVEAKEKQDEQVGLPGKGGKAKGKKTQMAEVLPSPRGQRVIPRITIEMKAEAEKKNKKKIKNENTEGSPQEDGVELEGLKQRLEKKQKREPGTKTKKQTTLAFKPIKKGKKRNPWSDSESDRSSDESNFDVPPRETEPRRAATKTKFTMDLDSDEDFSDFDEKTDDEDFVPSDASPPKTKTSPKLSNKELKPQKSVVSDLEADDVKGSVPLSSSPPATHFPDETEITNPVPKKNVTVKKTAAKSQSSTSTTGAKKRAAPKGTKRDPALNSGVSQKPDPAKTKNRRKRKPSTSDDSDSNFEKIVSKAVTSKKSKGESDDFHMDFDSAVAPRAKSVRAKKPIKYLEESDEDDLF
In short: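 Human placenta topoisomerase II decatenation followed as conversion of catenated kinetoplast DNA to minicircle monomers.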

[4] = target: T2, DNA topoisomerase 1 (Homo sapiens, UniProt P11387); test: Inhibition topoisomerase 1 in human HeLa cells assessed as conversion of supercoiled pBR322 DNA to relaxed form; type: cell-based
T2 sequence (P11387 whole entry): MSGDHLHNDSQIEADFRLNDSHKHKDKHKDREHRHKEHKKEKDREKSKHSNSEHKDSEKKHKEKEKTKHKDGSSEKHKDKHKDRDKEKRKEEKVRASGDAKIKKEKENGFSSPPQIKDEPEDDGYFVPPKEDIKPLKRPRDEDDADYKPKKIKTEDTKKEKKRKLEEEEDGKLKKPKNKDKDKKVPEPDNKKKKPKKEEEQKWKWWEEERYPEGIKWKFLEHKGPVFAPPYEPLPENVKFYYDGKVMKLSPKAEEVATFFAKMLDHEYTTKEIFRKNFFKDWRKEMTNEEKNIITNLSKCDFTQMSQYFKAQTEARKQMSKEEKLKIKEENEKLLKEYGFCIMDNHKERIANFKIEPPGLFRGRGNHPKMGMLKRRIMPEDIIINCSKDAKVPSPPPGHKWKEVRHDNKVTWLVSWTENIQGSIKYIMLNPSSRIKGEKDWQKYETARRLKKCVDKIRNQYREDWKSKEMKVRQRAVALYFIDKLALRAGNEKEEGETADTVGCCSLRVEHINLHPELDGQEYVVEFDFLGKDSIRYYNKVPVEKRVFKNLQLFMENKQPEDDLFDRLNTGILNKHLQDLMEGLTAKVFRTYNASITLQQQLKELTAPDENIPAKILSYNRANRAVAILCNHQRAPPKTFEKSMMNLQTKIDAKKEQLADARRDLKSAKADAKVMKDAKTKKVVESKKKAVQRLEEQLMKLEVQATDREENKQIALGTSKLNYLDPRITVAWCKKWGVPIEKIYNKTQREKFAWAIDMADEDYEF
In short: (§2)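 Topo I source: crude extract from cells grown 5 days, PBS-washed and pelleted (1 × 10^6 cells), then lysed 30 min on ice in Tris-HCl pH 7.5 buffer with MgCl2, EGTA, AEBSF, β-mercaptoethanol, 0.5% CHAPS and 10% glycerin. The cleared supernatant relaxes supercoiled pBR322 DNA. Products are resolved on agarose gel and scored by densitometry.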

[5] = target: T2, DNA topoisomerase 1; test: Inhibition topoisomerase 1 in human COLO201 cells assessed as conversion of supercoiled pBR322 DNA to relaxed form; type: cell-based; in short: as §2
[6] = target: T2, DNA topoisomerase 1; test: Inhibition topoisomerase 1 in human A549 cells assessed as conversion of supercoiled pBR322 DNA to relaxed form; type: cell-based; in short: as §2

IC50 [3]	SMILES	IC50 [1]	IC50 [2]	IC50 [4]	IC50 [5]	IC50 [6]
–	CC[C@@]1(O)C(=O)OCc2c1cc1n(c2=O)Cc2cc3ccccc3nc2-1 [CAMPTOTHECIN]	> 300 µM	> 300 µM	–	–	–
1 µM	COc1cccc2c1C(=O)c1c(O)c3c(c(O)c1C2=O)C[C@@](O)(C(=O)CO)C[C@@H]3O[C@H]1C[C@H](N)[C@H](O)[C@H](C)O1 [DOXORUBICIN]	96 µM	> 200 µM	–	–	–
4 µM	C=C1NC(=O)C(C)C(CCC(C)C(=O)/C=C/C(C)=C/CC(C)CCCCCCC)OC(=O)[C@H](CC(OS(=O)(=O)O)C(N)=O)NC(=O)[C@@H](C)CNC1=O (some centres not stated) [TOPOSTATIN]	17 µM	> 250 µM	29 µM	50 µM	55 µM

SMILES	IC50 [3]	IC50 [1]	IC50 [2]	IC50 [4]	IC50 [5]	IC50 [6]
O=C1Oc2cc(O)ccc2/C1=C\c1ccc(O)cc1 [ISOAUROSTATIN]	> 400 µM	> 400 µM	> 400 µM	> 400 µM	> 400 µM	> 400 µM
